Inconclusive results are not listed.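 Rule for the calls, unless noted: active = inhibition over a set limit, the all-compound mean plus 3 SD, in both replicate runs; inconclusive = over that limit in just one replicate run; inactive = at or under that limit in both runs.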
How the values were obtained:
[1] = S. cerevisiae growth inhibition in permissive medium (OD615), pilot counter-assay for S. cerevisiae lifespan shortening project, permissive growth control (AID 705;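 active = growth inhibition above 25% in both replicates, a cutoff set 3 SD above the mean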); settings: OD615, 24 h, at 10 µM, stronger effect = higher value
Procedure, shortened: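 Test system: Saccharomyces cerevisiae strain carrying genetically modified DeaD replicative-lifespan system; buffer or medium: SC raffinose/galactose permissive medium; dosing: one dose 10 µM, DMSO 0.25% final; times: 24 h exposure, 30 °C; measured by: OD at 615 nm; read-out basis: growth inhibition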

[2] = S. cerevisiae growth inhibition in restrictive medium, OD615, pilot screen, restrictive growth control, yeast lifespan reduction project (AID 706;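 active = growth inhibition above a set limit, 3 SD over mean compound inhibition, in both replicates, cut at about 43% in these data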;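 note: modified DeaD lifespan yeast strain shifted to restrictive glucose medium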); settings: OD615, 48 h, at 10 µM, stronger effect = higher value
Procedure, shortened: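 material = engineered S. cerevisiae DeaD strain | buffer or medium = glucose-based CSMM-D restrictive medium | dosing = one concentration, 10 µM final, 0.25% DMSO | schedule = 4 h pre-growth plus 48 h compound exposure, 30 °C | detection = OD615 absorbance reading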

[3] = doxorubicin toxicity protection in MRP-1 cells – H69AR cells, CellTiter-Glo, duplicate, MRP-1 activator project, pilot screen (AID 807;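 active = viability increase at or above a cutoff of the median across tested compounds plus 3 SD, cut at about 8.5% in these data, passing the limit was not always enough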;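 note: compound pretreatment 18-22 h then 72 h combined with doxorubicin; 0% = doxorubicin alone and 100% = vehicle without doxorubicin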); settings: H69AR viability with doxorubicin, CellTiter-Glo luminescence; at 10 µM; stronger effect = higher value
[4] = viability of HCT116 without oncogenic beta-catenin – human colon tumor cells, pilot screen (AID 823;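 active = cell viability at or below a set limit in both duplicate runs, the limit being the all-compound median minus 4 SD, cut at about 23% in these data, passing the limit was not always enough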;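 note: 0% = wells killed by 20 µM Hyamine and 100% = untreated DMSO cell wells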); settings: HCT116 beta-catenin knockout viability, CellTiter-Glo, 60 h; at 10 µM; stronger effect = lower value
[5] = RAM pathway blockade in budding yeast – dse1pr::URA3 reporter, 5-FOA selection, pilot screen (AID 869);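 note: 0% = DMSO wells with no growth and 100% = 10 µM 1-NA-PP1 with full growth; RAM network block rescues cells from 5-FOA so hits raise OD615 growth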; settings: S. cerevisiae dse1pr::URA3 5-FOA growth, OD615, 2 d; at 10 µM; stronger effect = higher value; strain carries analog-sensitive mutant Cbk1 kinase
[6] = RAM signaling pathway blockade in yeast – S. cerevisiae, Pdr1DBD-CYC8 efflux-inhibited sensitized strain, primary screen (AID 1298;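 active = RAM network inhibition above 8.4% in each of two replicates, 3 SD over the compound average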;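 note: 0% = DMSO untreated cells without growth and 100% = 10 µM 1-NA-PP1 full growth; higher means more yeast growth rescued from 5-FOA killing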); settings: S. cerevisiae cbk1-as DSE1-URA3 strain, 5-FOA growth OD615, 2 d; at 50 µM; stronger effect = higher value

CCOC(=O)/C=c1\sc2n(c1=O)CCN=2
inactive: growth inhibition [1] -0.765% | growth inhibition [2] -2% | viability increase [3] -3.32% | viability [4] 91.9% | inhibition [5] 1.44% | RAM network inhibition [6] 2.73%

C(=N\n1cnnc1)/c1ccc(N2CCOCC2)s1
inactive: growth inhibition [1] -13.4% | growth inhibition [2] -3.46% | viability increase [3] -1.47% | viability [4] 89.8% | inhibition [5] 4.36% | RAM network inhibition [6] 8.67%

CCOC(=O)CNC(=O)c1cn(CC)c(=O)c2cc(OC)c(OC)cc12
inactive: growth inhibition [1] -14.4% | growth inhibition [2] -5.67% | viability increase [3] -2.48% | viability [4] 103% | inhibition [5] 2.65% | RAM network inhibition [6] 2.7%

Cn1cnnc1SCc1ccc(C(=O)O)cc1
inactive: growth inhibition [1] -5.04% | growth inhibition [2] 7.69% | viability increase [3] -1.36% | viability [4] 98.1% | inhibition [5] 1.06% | RAM network inhibition [6] 1.81%

Cc1ccc(-c2nc(S(=O)(=O)c3ccc(F)cc3)c(SCC(=O)NCC3CCCO3)o2)cc1 (stereo not given)
inactive: growth inhibition [1] -6.27% | growth inhibition [2] 1.93% | viability increase [3] -6.02% | viability [4] 93.6% | inhibition [5] 0.14% | RAM network inhibition [6] 0.57%

CCN(CC)C(=O)c1cn(CC)c(=O)c2cc(OC)c(OC)cc12
inactive: growth inhibition [1] -18.9% | growth inhibition [2] 2.04% | viability increase [3] -3.37% | viability [4] 103% | inhibition [5] 0.93% | RAM network inhibition [6] 2.76%

CCOC(=O)c1nc(-c2ccc3c(c2)OCO3)[nH]c1C
inactive: growth inhibition [1] -0.36% | growth inhibition [2] -0.67% | viability increase [3] -6.6% | viability [4] 29.7% | inhibition [5] 3.15% | RAM network inhibition [6] 1.76%

CC1(C)Cc2c(sc3nc(SCC(=O)N4CCOCC4)nc(N)c23)CO1
inactive: growth inhibition [1] -2.9% | growth inhibition [2] 18.3% | viability increase [3] -3.19% | viability [4] 98.9% | inhibition [5] 1.49% | RAM network inhibition [6] 0.62%

COc1ccc(NC2=NCC(=O)N2c2ccccc2)c(OC)c1
inactive: growth inhibition [1] -19.2% | growth inhibition [2] -5.42% | viability increase [3] -0.89% | viability [4] 91.5% | inhibition [5] 1.15% | RAM network inhibition [6] 5.45%

Cc1cc(Nc2nc3c(c(=O)n(C)c(=O)n3C)n2C)n(-c2ccc(Cl)cc2)n1
inactive: growth inhibition [1] 9.41% | growth inhibition [2] 3.67% | viability increase [3] -3.74% | viability [4] 92.7% | inhibition [5] 3.25% | RAM network inhibition [6] 3.85%

Clc1nc2sccn2c1/C=N/n1cnc2ccccc21
inactive: growth inhibition [1] 19.9% | growth inhibition [2] 33.8% | viability increase [3] -6.14% | viability [4] 94.7% | inhibition [5] 0.675% | RAM network inhibition [6] 2.34%

CCn1cc(C(=O)NCc2cccnc2)c2cc(OC)c(OC)cc2c1=O
inactive: growth inhibition [1] -18.3% | growth inhibition [2] -10% | viability increase [3] -2.26% | viability [4] 95.7% | inhibition [5] 1.67% | RAM network inhibition [6] 7.22%

Cc1cc(=O)n2[nH]c(C)c(-c3ccc(Cl)cc3)c2n1
inactive: growth inhibition [1] 3.86% | growth inhibition [2] -11.8% | viability increase [3] -5.81% | viability [4] 34.2% | inhibition [5] 2.29% | RAM network inhibition [6] 5.64%

CCC(=O)N1CCc2cc(Br)cc(S(=O)(=O)CCC(=O)NCc3ccco3)c21
inactive: growth inhibition [1] -26.8% | growth inhibition [2] 0.16% | viability increase [3] -4.1% | viability [4] 94.9% | inhibition [5] 2.91% | RAM network inhibition [6] 4.36%

COc1ccc(NC(=O)c2cncc(Br)c2)c(S(=O)(=O)N2CCOCC2)c1
inactive: growth inhibition [1] -1.69% | growth inhibition [2] 7.98% | viability increase [3] -5.06% | viability [4] 98.3% | inhibition [5] 2.21% | RAM network inhibition [6] 4.58%

CCC1CCCCN1C(=O)CSc1nc2c([nH]c3ccccc32)c(=O)n1C (stereo not given)
inactive: growth inhibition [1] -5.5% | growth inhibition [2] -4.4% | viability increase [3] -8.15% | viability [4] 55.7% | inhibition [5] 1.36% | RAM network inhibition [6] 3.27%

CC1CN(C(=O)c2ccccc2C(=O)c2ncc[nH]2)CC(C)O1 (stereo not given)
inactive: growth inhibition [1] -19.6% | growth inhibition [2] 14.7% | viability increase [3] -1.55% | viability [4] 99% | inhibition [5] 2.07% | RAM network inhibition [6] 2.87%

O=C(NCc1ccc2c(c1)OCO2)C1CCN(c2ccc(S(=O)(=O)N3CCCC3)cc2)CC1
inactive: growth inhibition [1] -20.2% | growth inhibition [2] -1.93% | viability increase [3] -6.29% | viability [4] 65.5% | inhibition [5] 3.25% | RAM network inhibition [6] 4.72%

COc1ccc(NC(=O)C2CCC(C)(C(=O)O)C2(C)C)cc1 (stereo not given)
inactive: growth inhibition [1] 1% | growth inhibition [2] 3.7% | viability increase [3] -0.59% | viability [4] 96% | inhibition [5] 1.27% | RAM network inhibition [6] 3.75%

COc1ccc(-c2cc3ccccc3n2CC(O)CN2CCOCC2)cc1 (stereo not given)
inactive: growth inhibition [1] -4.27% | growth inhibition [2] -5.21% | viability increase [3] -6.02% | viability [4] 89.7% | inhibition [5] 0.59% | RAM network inhibition [6] 2.87%
